Measurements as given in publication PMC9208026 (Journal of pharmacological sciences, 2022).

How the values were obtained:
[1] = tested on: bovine type II collagen antibody; assay: Collagen antibody level in CIA mice serum; type: in vivo, DBA1 mice; conditions: CIA mice serum at end of study, ELISA, N = 6
Method in brief: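 Serum came from CIA DBA1 mice (N = 6 per group) at the end of the study, spun at 10,000 rpm for 10 min, then cleared at 10,000 rpm for 3 min and diluted 1:40,000. Anti-bovine type II collagen ELISA: wells blocked 1 h at room temperature; standards and samples 2 h; secondary antibody 1 h; TMB 15 min; stopped and read at A450. Levels were taken from a standard curve; mean ± SEM.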

[2] = tested on: collagen-induced arthritis (CIA) joints; assay: Histopathology study of limbs; type: in vivo, DBA1 mice; conditions: MTX 1.5 mg/kg i.p., CIA mice limbs, H&E, N = 4

For `CN(Cc1cnc2nc(N)nc(N)c2n1)c1ccc(C(=O)N[C@@H](CCC(=O)O)C(=O)O)cc1` [MTX, Methotrexate], the “bovine collagen antibody level in serum compared to vehicle group” value [1] was “lower” and the “histopathological changes (inflammation, synovial hyperplasia, cartilage/bone erosion)” value [2] was “reduced occurrence of the changes”.
